Source: ChEMBL document CHEMBL1145350, “Solid-phase synthesis of quinol fatty alcohols, design of N/O-substituted quinol fatty alcohols and comparative activities on axonal growth” (Bioorg Med Chem Lett, 2006)

System: Radical scavenging activity
Test: Antioxidant activity assessed as ability to scavenge hydroxyl radicals by ABTS competition assay
Assay type: functional
Summary of the method: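 Hydroxyl radical scavenging in ethanolic medium by ABTS competition. Hydroxyl radicals oxidize ABTS to the stable ABTS•+ cation radical, read by absorbance at 405 nm. IC50 is the compound concentration giving a 50% reduction in ABTS•+.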

Molecule `Cc1c(C)c2c(c(C)c1O)CCC(C)(C(=O)O)O2` (configuration not stated) [TROLOX] has an IC50 of 600 µM.
`COc1ccc(OC)c(CCCCCCCCCCCCCCCO)c1` showed an IC50 greater than 10000 µM.
